From ChEMBL document CHEMBL1671864, “First assessment in humans of the safety, tolerability, pharmacokinetics, and ex vivo pharmacodynamic antimalarial activity of the new artemisinin derivative artemisone” (Antimicrob Agents Chemother, 2008)

Assays:
[1] = Apparent oral clearance in healthy human at 40 mg, po administered as single ascending doses as solution during 10 hrs overnight fasting state; type: ADME, organism-based; conditions: in vivo
Procedure, shortened: (§1)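 Single ascending oral doses in healthy Caucasian men, given fasted (10-h overnight) with 240 ml water: 10, 20, 30 or 40 mg as oral solution, or 80 mg as IR tablets. Parent plasma levels by LC/MS-MS over 0.25–14 h. Noncompartmental analysis: kel by terminal-phase least-squares regression, AUC extrapolated to infinity, CL/F = dose/AUC, V/F = CL/F÷kel.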

[2] = test system: Homo sapiens; test: Toxicity in healthy human assessed as decrease in alanine aminotransferase level at 80 mg, po administered daily for 3 days as four 20-mg immediate-release tablets during 10 hrs overnight fasting state measured after 2 days last post treatment; type: organism-based; conditions: in vivo, 48 h
[3] = test system: Homo sapiens; test: Toxicity in healthy human assessed as occurrence of clinically relevant changes in vital signs at 10 to 80 mg, po administered as single ascending doses during 10 hrs overnight fasting state; type: organism-based; conditions: in vivo
Procedure, shortened: (§2)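 Healthy Caucasian men received single ascending doses (10–40 mg solution, 80 mg tablets) or 3-day daily tablet courses, all fasting, with randomized placebo controls. Supine blood pressure, heart rate and resting 12-lead ECG were recorded before and after dosing.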

[4] = Half life in healthy human plasma at 40 mg, po administered as two 20 mg immediate release tablets daily for 3 days during 10 hrs overnight fasting state measured after 1 day; type: ADME, organism-based
Procedure, shortened: (§3)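 Healthy Caucasian males took tablets once daily for 3 days with 240 ml water after a 10-h fast. Heparinised blood was drawn predose and at 0.25–14 h after the first and last doses. Plasma parent drug and metabolites M1–M3 were measured by LC/MS-MS (MRM, deuterated internal standard). Noncompartmental analysis gave Cmax observed, t1/2 = 0.693/kel and MRT = AUMC/AUC. Values are geometric means.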

[5] = Tmax in healthy human plasma at 80 mg, po administered as four 20 mg immediate release tablets daily for 3 days during 10 hrs overnight fasting state measured after 3 day; type: ADME, organism-based
Procedure, shortened: (§4)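 Healthy Caucasian men (8 active, 4 placebo per dose) dosed with tablets daily for 3 days after 10-h fast. Lithium-heparin plasma sampled predose and 0.25–14 h after day-1 and day-3 doses, stored frozen. Parent and M1–M3 quantified by LC/MS-MS in positive-ion MRM. Tmax taken directly from observed individual data.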

[6] = Tmax in healthy human plasma at 80 mg, po administered as four 20 mg immediate release tablets daily for 3 days during 10 hrs overnight fasting state measured after 1 day; type: ADME, organism-based; procedure, shortened: as §4
[7] = Mean residence time in healthy human at 40 mg, po administered as two 20 mg immediate release tablets daily for 3 days during 10 hrs overnight fasting state measured after 1 day; type: ADME, organism-based; conditions: in vivo; procedure, shortened: as §3
[8] = AUC in healthy human plasma at 30 mg, po administered as single ascending doses as solution during 10 hrs overnight fasting state; type: ADME, organism-based; set-up: time < 10 hr, dose 30 mg, route oral; procedure, shortened: as §1
[9] = test system: Homo sapiens; test: Toxicity in healthy human assessed as occurrence of adverse event at 80 mg, po administered daily for 3 days as four 20-mg immediate-release tablets during 10 hrs overnight fasting state; type: organism-based; conditions: in vivo
Procedure, shortened: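 3-day daily oral tablet dosing in healthy Caucasian men (8 active, 4 placebo per dose). Adverse events were collected by open questioning and spontaneous report. Severity was graded mild (daily activities unaffected), moderate (some interference) or severe (activities not completed).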

[10] = Apparent volume of distribution with respect to the bioavailability in healthy human at 80 mg, po administered as four 20 mg immediate release tablets daily for 3 days during 10 hrs overnight fasting state measured after 3 day; type: ADME, organism-based; conditions: in vivo, read-out: Vc/F
Procedure, shortened: (§5)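 Healthy Caucasian males took 40 mg (2×20-mg IR tablets) or 80 mg (4 tablets) orally daily for 3 days after a 10-h fast. Plasma parent drug was measured by LC/MS-MS from predose to 14 h after the first and third doses. Noncompartmental analysis: AUC by log-linear trapezoid extrapolated via kel, CL/F = dose/AUC, V/F = CL/F÷kel, geometric means.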

[11] = test system: Plasma; test: Ratio of Ratio of AUC (0 to infinity) in healthy human plasma at 40 mg, po administered as two 20 mg immediate release tablets daily for 3 days during 10 hrs overnight fasting state measured after 1 day to Ratio of AUC (0 to infinity) in healthy human plasma at 40 mg, po administered as two 20 mg immediate release tablets daily for 3 days during 10 hrs overnight fasting state measured after 3 day; type: ADME, organism-based; conditions: in vivo
Procedure, shortened: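 Healthy Caucasian men took tablets daily for 3 days with 240 ml water after 10-h fast. Plasma sampled 0.25–14 h after first and last doses, artemisone measured by LC/MS-MS. Accumulation ratio is Cmax or AUC0-∞ after last dose divided by that after first dose. Noncompartmental analysis, geometric means with 95% CI.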

[12] = AUC in healthy human plasma at 80 mg, po administered as single immediate release tablets during 10 hrs overnight fasting state; type: ADME, organism-based; set-up: dose 80 mg, time < 10 hr, route oral; procedure, shortened: as §1
[13] = test system: Homo sapiens; test: Toxicity in healthy human assessed as occurrence of changes in electrocardiogram parameters at 80 mg, po administered daily for 3 days as four 20-mg immediate-release tablets during 10 hrs overnight fasting state; type: organism-based; conditions: in vivo; procedure, shortened: as §2
[14] = Apparent oral clearance in healthy human at 80 mg, po administered as four 20 mg immediate release tablets daily for 3 days during 10 hrs overnight fasting state measured after 3 day; type: ADME, organism-based; conditions: in vivo; procedure, shortened: as §5
[15] = Cmax in healthy human plasma at 20 mg, po administered as single ascending doses as solution during 10 hrs overnight fasting state; type: ADME, organism-based; set-up: dose 20 mg, route oral
Procedure, shortened: (§6)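 Healthy Caucasian male volunteers, single oral dose with 240 ml water after a 10-h overnight fast. Heparinised venous blood was drawn predose and at 0.25–14 h. Plasma was stored frozen. Parent drug and metabolites M1–M3 were measured by LC/MS-MS (MRM, deuterated internal standard). Noncompartmental analysis gave Cmax observed, t1/2 = 0.693/kel (terminal regression) and MRT = AUMC/AUC. Values are geometric means.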

[16] = Cmax in healthy human plasma at 40 mg, po administered as two 20 mg immediate release tablets daily for 3 days during 10 hrs overnight fasting state measured after 1 day; type: ADME, organism-based; set-up: dose 40 mg, route oral; procedure, shortened: as §3
[17] = test system: Homo sapiens; test: Toxicity in healthy human assessed as increase in glutamate dehydrogenase level at 80 mg, po administered daily for 3 days as four 20-mg immediate-release tablets during 10 hrs overnight fasting state measured after 24 hrs last post treatment; type: organism-based; conditions: in vivo
[18] = Half life in healthy human plasma at 30 mg, po administered as single ascending doses as solution during 10 hrs overnight fasting state; type: ADME, organism-based; procedure, shortened: as §6
[19] = Apparent oral clearance in healthy human at 80 mg, po administered as single immediate release tablets during 10 hrs overnight fasting state; type: ADME, organism-based; conditions: in vivo; procedure, shortened: as §1
[20] = Tmax in healthy human plasma at 30 mg, po administered as single ascending doses as solution during 10 hrs overnight fasting state; type: ADME, organism-based
Procedure, shortened: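 Healthy Caucasian male volunteers, randomized within each dose group against placebo, given a single oral solution with 240 ml water after a 10-h overnight fast. Plasma sampled predose and at 0.25–14 h, quantified by LC/MS-MS (MRM, deuterated internal standard). Tmax read directly from individual noncompartmental concentration–time data.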

[21] = test system: Homo sapiens; test: Toxicity in healthy human assessed as increase in alanine aminotransferase level at 80 mg, po administered daily for 3 days as four 20-mg immediate-release tablets during 10 hrs overnight fasting state measured after 24 hrs last post treatment; type: organism-based; conditions: in vivo

For C[C@H]1[C@H](N2CCS(=O)(=O)CC2)O[C@@H]2O[C@@]3(C)CC[C@H]4[C@H](C)CC[C@@H]1[C@@]24OO3 [ARTEMIFONE], the CL/F [1] was 5640 mL/min, the Activity [2] was “Non-toxic” and the Activity [3] was “Non-toxic”. The half-life [4] was 3.36 h, the Tmax [5] was 1.5 h and the Tmax [6] was 1.5 h. The MRT [7] was 2.91 h, the AUC at 10 h [8] was 71.8 ng·h/mL and the Activity [9] was “Non-toxic”. For the same compound, the Vd/F [10] was 13.7 L/kg, the Ratio [11] was 104% and the AUC at 10 h [12] was 282 ng·h/mL. For the same compound, the Activity [13] was “Non-toxic”, the CL/F [14] was 3950 mL/min and the Cmax [15] was 57.3 ng/mL. For the same compound, the Cmax [16] was 96.4 ng/mL, the Activity [17] was “Non-toxic” and the half-life [18] was 3.14 h. For the same compound, the CL/F [19] was 4740 mL/min, the Tmax [20] was 0.5 h and the Activity [21] was “Non-toxic”.
